Screens from PubChem BioAssay.
Sampled rows, rich in hits. Any-hit rate of the full collection: about 2.4%.
NR2E3 ag-1: activates human photoreceptor nuclear receptor NR2E3 | Q9Y5X4 | GST-NR2E3/biotin-RetCOR TR-FRET, 1536-well | inhibition of corepressor binding, % at 4.78 µM | 0.12% of 320,000 active;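 active = percent inhibition above the cutoff of mean plus 3 SD of all tested compounds, set per screening campaign, cut at about 20% in these data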;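 note: 0% = DMSO wells and 100% = biotin wells as full block of FRET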
Target sequence (Q9Y5X4 whole entry, looked up): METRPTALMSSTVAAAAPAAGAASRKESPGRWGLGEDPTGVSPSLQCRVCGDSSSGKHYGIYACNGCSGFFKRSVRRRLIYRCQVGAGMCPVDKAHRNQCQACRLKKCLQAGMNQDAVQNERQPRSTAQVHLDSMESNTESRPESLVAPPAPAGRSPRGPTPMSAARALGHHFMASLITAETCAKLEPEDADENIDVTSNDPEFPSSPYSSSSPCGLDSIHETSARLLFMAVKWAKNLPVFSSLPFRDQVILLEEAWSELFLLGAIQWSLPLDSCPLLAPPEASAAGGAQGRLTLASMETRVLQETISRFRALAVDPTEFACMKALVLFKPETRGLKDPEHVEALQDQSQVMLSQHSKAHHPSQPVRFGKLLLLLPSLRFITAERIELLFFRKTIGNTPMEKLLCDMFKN
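system = GST-tagged NR2E3 plus biotinylated RetCOR corepressor | input = 1.35 nM GST-NR2E3 | also added = 7 nM biotin-RetCOR | schedule = 5 h incubation at 4 °C | measured by = TR-FRET with europium anti-GST and streptavidin-D2, 340 nm excitation | read-out = percent loss of FRET ratio relative to control wells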
697 NFkB inh: inhibitors of the PMA/ionomycin-induced NF-kB reporter in 697 B cells; 697 B-cell NF-kB luciferase reporter, 16 h; inhibition, % at 4 µM; 0.33% of 330,000 active; AID 435022; in the data active = inhibition above about 35%
NR2E3 ag-2: agonists of human NR2E3 nuclear receptor; Q9Y5X4; inhibition of corepressor binding, % at 3.98 µM; AID 602229; 0.35% of 360,000 active; CHO-S Gal4-NCOR/VP16-NR2E3 two-hybrid, luciferase;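 active = inhibition above the mean of all tested compounds plus 3 SD, cut at about 70% in these data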;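 note: 0% = DMSO with NR2E3 transfected cells and 100% = cells lacking NR2E3 construct; higher means lower luciferase signal from less NR2E3 corepressor binding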
MPTP block: inhibitors of mitochondrial permeability transition pore. AID 602449. 1.4% of 360,000 active. isolated mouse mitochondria, Ca2+ swelling absorbance, 30 min. inhibition, % at 10 µM;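 active = inhibition of 50% or more, scaled per plate between neutral and stimulator controls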;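 note: 0% = DMSO wells given calcium and 100% = 1 mM EGTA wells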
Jurkat NFkB inh: lowers PMA/ionomycin-induced NF-kB signal in Jurkat cells; PMA/ionomycin-induced NF-kB luciferase reporter, luminescence; inhibition, % at 4 µM; 0.53% of 330,000 active; AID 435003; in the data active = inhibition above about 50%
aDG glyco act: alpha-DG glycosylation activation | Pro5-aDG cells, alpha-DG glycosylation AlphaScreen (IIH6); 0% Pro5, 100% B10-LARGE cell signal | activation, % at 10 µM | 0.22% of 360,000 active;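 active = activation of at least 8% versus controls, or a plate z-score of at least 8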;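 note: Pro5 are CHO cells carrying HIG-tagged alpha-DG that lacks glycosylation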
* hit, by the source's call; . = not tested or not shown; ! = a repeat was not active.

SMILES	NR2E3 ag-1	697 NFkB inh	NR2E3 ag-2	MPTP block	Jurkat NFkB inh	aDG glyco act
O=[N+]([O-])c1cc(Cl)c2cccnc2c1O	0.2	7.9	101.7*	-5.0	-2.1	-0.4
COc1ccc(NS(=O)(=O)c2ccc3c(c2)CCC(=O)N3)cc1O	.	11.0	-25.9	1.6	-2.5	0.6
Cc1nn(CCc2nn[nH]n2)c2nc(C(F)(F)F)cc(C(F)(F)F)c12	3.8	16.2	-14.2	-0.6	-6.2	-0.1
CCn1c(COc2ccccc2C)nnc1SCc1nc2ccccc2c(=O)[nH]1	4.5	8.8	.	.	-0.9	.
Cc1ccc(Nc2cc(C)nn2-c2nc(C)cc(C)n2)cc1	-0.2	-1.3	94.3*	1.8	-12.4	1.3
CCNC1=C(Cl)C(=O)c2ccccc2C1=O	-5.6	-7.6	-34.2	3.5	13.3	11.6*
O=C(N/N=C/c1ccc([N+](=O)[O-])s1)c1cccc(Br)c1	-0.1	-0.3	5.6	7.4	9.7	8.9*
CCNS(=O)(=O)c1ccc(NC(=O)c2cccnc2)cc1	1.0	18.0	0.0	0.0	2.5	16.8*
CCOC(=O)[C@]12CCCC=C1N(Cc1ccc3c(c1)OCO3)C(=O)[C@H](CC(=O)NCCCCc1ccccc1)C2	.	.	28.1	-3.2	.	0.5
CC(C)(C)c1cc[n+](C2=C([O-])c3ccccc3C(=O)/C2=N\S(=O)(=O)c2cccs2)cc1	-4.4	-7.4	28.6	2.9	28.6	3.9*
S=C(Nc1ccccc1Cl)Nc1ccc(Cl)cc1Cl	3.1	5.0	7.5	14.2	-5.3	-0.1
Cc1snnc1C(=O)NC(=S)Nc1ccccc1	0.8	10.0	-55.7	1.9	3.4	-0.2
Cc1cc(N/N=C/c2cccc(Cl)c2)nc(-n2nc(C)cc2C)n1	1.1	10.1	-24.8	3.1	2.5	1.6
CN(Cc1ccco1)C(=O)Cn1c(=O)oc2cc(S(=O)(=O)NCc3ccccc3)ccc21	1.8	12.3	-0.5	-0.2	-0.9	0.1
CC(C)(C)NCC(O)COc1ccccc1C(=O)CCc1ccccc1 (stereo not given)	-2.4	0.5	14.6	4.3	11.9	2.5*
Cn1c2ccccc2c(=O)n2c(=O)c3ccccc3cc12	28.8*	20.0	.	.	-2.6	.
COC1CCN(Cc2cn(Cc3ccccc3)nc2-c2cc3ccccc3o2)CC1	-2.0	9.9	-5.2	2.4	11.1	-0.1
CCN1C(=O)[C@H]2[C@@H](c3ccc(C)cc3)N3C(=O)N(c4ccc(C)cc4)C(=O)[C@@]3(CC)[C@H]2C1=O	2.5	2.3	-33.8	-0.1	-4.4	0.2
O=c1ncn(C2CCCCC2)c(=O)[nH]1	.	.	-4.7	0.4	.	-0.3
CC(C)C[C@H]1CN(CCCC[C@H]2CNC(=O)C(=O)N2CCc2ccccc2)C(=O)C(=O)N1CCc1ccccc1	.	.	-11.2	-1.6	.	-0.1
CC12CCC(=O)N1C(C(=O)NCCc1ccc(S(N)(=O)=O)cc1)CS2 (stereo not given)	2.8	-13.6	2.8	0.4	9.0	-0.4
CCCCOc1ccc(N(CC(=O)NCCOC)C(=O)CCC(=O)Nc2ccccn2)cc1	1.8	2.7	-4.0	1.1	-4.8	0.1
COc1cccc2[nH]c3c(N4CCCCC4)ncnc3c12	-2.5	-12.7	-33.8	-1.8	-9.9	0.2
S=C(NCC1CCCO1)Nc1ccc(Cl)cc1Cl (stereo not given)	0.3	-1.8	-71.3	0.7	-12.0	0.1
CC(C)C(=O)Nc1ccc(N2CCOCC2)c(S(=O)(=O)Nc2ccccc2Cl)c1	.	3.6	-18.6	0.2	3.1	0.1
SMILES	NR2E3 ag-1	697 NFkB inh	NR2E3 ag-2	MPTP block	Jurkat NFkB inh	aDG glyco act
O=C(CN1C(=O)NC2(CCCCC2)C1=O)Nc1cc(C(F)(F)F)ccc1N1CCCCC1	0.8	11.6	-16.9	-2.0	2.4	0.2
Nc1ccc2nn(-c3ccccc3)nc2c1	.	-83.6	-50.1	0.0	-23.0	5.9*
Cc1cc(N2C(=O)C(O)=C(C(=O)c3cc4ccccc4o3)C2c2ccc([N+](=O)[O-])cc2)no1 (stereo not given)	-1.0	13.2	17.8	7.6	3.6	-0.1
O=C(Nc1ccc(S(=O)(=O)NC2=NCCCCC2)cc1)c1ccc([N+](=O)[O-])s1	-0.8	11.4	13.7	1.2	49.7	8.4*
CCC[n+]1c(C)sc2c3c(ccc21)CCCC3	0.9	11.1	-37.3	12.8	-15.1	6.9*
CN1CCN(c2ccc(NC(=O)c3ccc(-c4ccc(Cl)cc4)o3)cc2)CC1	7.0	-75.8	-18.6	-0.7	-4.1	5.5*
COc1cc(CC(=O)Nc2ccc(S(=O)(=O)NC3=NCCCCC3)cc2)cc(OC)c1OC	1.3	-6.8	1.6	1.8	10.2	-0.2
COC(=O)/C(=C1/Oc2ccc(C(C)(C)C)cc2S1)C(F)(F)F	0.6	-73.0	-16.6	0.0	-77.9	-0.1
O=C(N/N=C/c1ccc([N+](=O)[O-])s1)c1ccncc1	1.4	1.3	6.7	0.4	25.5	12.1*
Cc1ccc(Cl)cc1NC1=C/C(=N\S(=O)(=O)c2cccs2)c2ccccc2C1=O	9.2	-59.1	79.0*!	13.1	40.5	-0.6
OCC[C@H]1C[C@H](O)[C@@H](O)[C@]2(CCCO2)O1	6.5	9.9	20.4	0.7	8.0	0.0
CN1CCc2c(sc(NC(=O)c3ccc4ccccc4c3)c2C(N)=O)C1	3.8	-84.9	-38.8	0.9	-144.0	18.7*
Cc1cc(C2=NNC(=NC3CC3)SC2)c(C)n1-c1ccccc1	.	.	80.4*	1.4	.	-0.4
Cc1ccc(NC2=C/C(=N\S(=O)(=O)c3cccs3)c3ccccc3C2=O)c(C)c1	6.9	-188.8	108.3*	8.3	-9.6	-1.2
COCc1cc(=O)[nH]c(/N=C(\N)Nc2c(F)cccc2F)n1	2.5	0.3	-4.5	0.7	-19.8	-0.3
O=C(c1ccco1)N1CCN(C(c2cccs2)c2nnnn2C2CCCCC2)CC1 (stereo not given)	6.1	12.5	-10.0	-1.2	-10.5	0.1
COc1ccc(NC(=O)COC(=O)c2cc3c(s2)CCC3)cc1	2.9	-2.1	15.4	-0.4	3.2	9.7*
Cc1cc(=O)oc(C)c1C(=O)NC1CCCCCCC1	4.2	-0.2	10.2	-0.1	-5.4	-0.1
COc1ccc(F)c(CN2CCCC(CNS(=O)(=O)c3cccc4cccnc34)C2)c1 (stereo not given)	0.4	6.7	-34.2	-1.6	-2.7	0.4
COc1ccc(C(=O)c2nccc3cc(OC)c(OC)cc23)cc1OC	19.6*	25.2	0.6	-0.2	-6.2	0.0
